In ChEMBL document CHEMBL4689842, “EUbOPEN Chemogenomics Library wave 1” (2021):

Test system: U2OS
Test: Multiplex assay against U2OS
Type: toxicity, cell-based
Settings: human
Method in brief: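 Cells stained live at seeding with Hoechst33342, BioTracker Green Microtubule Cytoskeleton Dye, MitoTracker Red and Annexin V Alexa Fluor 680 were imaged on a CQ1 microscope at 37°C and 5% CO2 after compound addition. Their classification by CellPathfinder machine-learning gating ran from Hoechst high-intensity objects versus normal cells, to healthy, pyknosed or fragmented nuclei among normal cells, to mitotic or apoptotic among pyknosed cells. Tubulin, mitochondrial-mass and membrane-permeability phenotypes are per cents of healthy-nucleus cells.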

[1] = 12 h, 1 µM, compound concentration 1 uM, replicate 1
[2] = 12 h, 1 µM, compound concentration 1 uM, replicate 2
[3] = 12 h, 10 µM, compound concentration 10 uM, replicate 1
[4] = 12 h, 10 µM, compound concentration 10 uM, replicate 2
[5] = 24 h, 1 µM, compound concentration 1 uM, replicate 1
[6] = 24 h, 1 µM, compound concentration 1 uM, replicate 2
[7] = 24 h, 10 µM, compound concentration 10 uM, replicate 1
[8] = 24 h, 10 µM, compound concentration 10 uM, replicate 2
[9] = 48 h, 1 µM, compound concentration 1 uM, replicate 1
[10] = 48 h, 1 µM, compound concentration 1 uM, replicate 2
[11] = 48 h, 10 µM, compound concentration 10 uM, replicate 1
[12] = 48 h, 10 µM, compound concentration 10 uM, replicate 2

## Cl.Oc1ccc2c3c1O[C@H]1c4[nH]c5c(c4C[C@@]4(O)[C@@H](C2)N(CC2CC2)CC[C@]314)C[C@@]1(O)[C@H]2Cc3ccc(O)c4c3[C@@]1(CCN2CC1CC1)[C@H]5O4
[1]
  Population Apoptotic (%): 38%
  Population Fragmented Nuclei (%): 9%
  Population Healthy Nuclei (%): 79%
  Population Hoechst High Intensity Objects (%): 6%
  Population Membrane Permeable-Phenotype (%): 9%
  Population Mitochondria Different-Phenotype (%): 15%
  Population Mitotic Cells (%): 61%
  Population Normal (%): 93%
  Population Tubulin-Different-Phenotype (%): 14%
  Total Cell Count: 105
[2]
  Population Apoptotic (%): 42%
  Population Fragmented Nuclei (%): 3%
  Population Healthy Nuclei (%): 86%
  Population Hoechst High Intensity Objects (%): 9%
  Population Membrane Permeable-Phenotype (%): 10%
  Population Mitochondria Different-Phenotype (%): 19%
  Population Mitotic Cells (%): 57%
  Population Normal (%): 90%
  Population Pyknosed Nuclei (%): 10%
  Population Tubulin-Different-Phenotype (%): 17%
  Total Cell Count: 97
[3]
  Population Apoptotic (%): 57%
  Population Fragmented Nuclei (%): 14%
  Population Healthy Nuclei (%): 73%
  Population Hoechst High Intensity Objects (%): 6%
  Population Membrane Permeable-Phenotype (%): 6%
  Population Mitochondria Different-Phenotype (%): 10%
  Population Mitotic Cells (%): 42%
  Population Normal (%): 93%
  Population Pyknosed Nuclei (%): 12%
  Population Tubulin-Different-Phenotype (%): 3%
  Total Cell Count: 183
[4]
  Population Apoptotic (%): 93%
  Population Fragmented Nuclei (%): 12%
  Population Healthy Nuclei (%): 48%
  Population Hoechst High Intensity Objects (%): 7%
  Population Membrane Permeable-Phenotype (%): 52%
  Population Mitochondria Different-Phenotype (%): 26%
  Population Mitotic Cells (%): 6%
  Population Normal (%): 92%
  Population Pyknosed Nuclei (%): 38%
  Population Tubulin-Different-Phenotype (%): 89%
  Total Cell Count: 73
[5]
  Population Apoptotic (%): 30%
  Population Fragmented Nuclei (%): 7%
  Population Healthy Nuclei (%): 80%
  Population Hoechst High Intensity Objects (%): 3%
  Population Membrane Permeable-Phenotype (%): 6%
  Population Mitochondria Different-Phenotype (%): 12%
  Population Mitotic Cells (%): 69%
  Population Normal (%): 96%
  Population Pyknosed Nuclei (%): 11%
  Population Tubulin-Different-Phenotype (%): 9%
  Total Cell Count: 113
[6]
  Population Apoptotic (%): 25%
  Population Fragmented Nuclei (%): 3%
  Population Healthy Nuclei (%): 91%
  Population Hoechst High Intensity Objects (%): 4%
  Population Membrane Permeable-Phenotype (%): 10%
  Population Mitochondria Different-Phenotype (%): 13%
  Population Mitotic Cells (%): 75%
  Population Normal (%): 95%
  Population Pyknosed Nuclei (%): 4%
  Population Tubulin-Different-Phenotype (%): 18%
  Total Cell Count: 94
[7]
  Population Apoptotic (%): 55%
  Population Fragmented Nuclei (%): 9%
  Population Healthy Nuclei (%): 80%
  Population Hoechst High Intensity Objects (%): 3%
  Population Membrane Permeable-Phenotype (%): 3%
  Population Mitochondria Different-Phenotype (%): 8%
  Population Mitotic Cells (%): 45%
  Population Normal (%): 96%
  Population Pyknosed Nuclei (%): 10%
  Population Tubulin-Different-Phenotype (%): 5%
  Total Cell Count: 231
[8]
  Population Apoptotic (%): 76%
  Population Fragmented Nuclei (%): 13%
  Population Healthy Nuclei (%): 58%
  Population Hoechst High Intensity Objects (%): 13%
  Population Membrane Permeable-Phenotype (%): 48%
  Population Mitochondria Different-Phenotype (%): 33%
  Population Mitotic Cells (%): 23%
  Population Normal (%): 86%
  Population Pyknosed Nuclei (%): 28%
  Population Tubulin-Different-Phenotype (%): 77%
  Total Cell Count: 91
[9]
  Population Apoptotic (%): 22%
  Population Fragmented Nuclei (%): 4%
  Population Hoechst High Intensity Objects (%): 3%
  Population Membrane Permeable-Phenotype (%): 2%
  Population Mitochondria Different-Phenotype (%): 11%
  Population Mitotic Cells (%): 77%
  Population Normal (%): 96%
  Population Pyknosed Nuclei (%): 8%
  Population Tubulin-Different-Phenotype (%): 11%
  Total Cell Count: 107
[10]
  Population Apoptotic (%): 14%
  Population Fragmented Nuclei (%): 6%
  Population Healthy Nuclei (%): 87%
  Population Hoechst High Intensity Objects (%): 4%
  Population Membrane Permeable-Phenotype (%): 9%
  Population Mitochondria Different-Phenotype (%): 16%
  Population Mitotic Cells (%): 85%
  Population Normal (%): 95%
  Population Pyknosed Nuclei (%): 5%
  Population Tubulin-Different-Phenotype (%): 14%
  Total Cell Count: 96
[11]
  Population Apoptotic (%): 47%
  Population Fragmented Nuclei (%): 4%
  Population Healthy Nuclei (%): 89%
  Population Hoechst High Intensity Objects (%): 3%
  Population Membrane Permeable-Phenotype (%): 1%
  Population Mitochondria Different-Phenotype (%): 9%
  Population Mitotic Cells (%): 52%
  Population Normal (%): 96%
  Population Pyknosed Nuclei (%): 6%
  Population Tubulin-Different-Phenotype (%): 4%
  Total Cell Count: 365
[12]
  Population Apoptotic (%): 60%
  Population Fragmented Nuclei (%): 11%
  Population Healthy Nuclei (%): 73%
  Population Hoechst High Intensity Objects (%): 8%
  Population Membrane Permeable-Phenotype (%): 30%
  Population Mitochondria Different-Phenotype (%): 34%
  Population Mitotic Cells (%): 40%
  Population Normal (%): 91%
  Population Pyknosed Nuclei (%): 15%
  Population Tubulin-Different-Phenotype (%): 84%
  Total Cell Count: 129
